Experimental data collected from several papers.
Compare with care: the assays were run in different laboratories.
Target: Protein kinase C eta type (PRKCH, Homo sapiens, UniProt P24723)

SMILES | test | conditions | measurement | result
Cn1cncc1C1=CN(c2ncnc3[nH]cnc23)CCS1 | enzyme activity, inhibitor, radiometric | 50 nM | inhibition | 15.8%
CCN(CC)c1ccc(C2=NNC(=O)CC2C)cc1[N+](=O)[O-] (stereo not shown) | enzyme activity, inhibitor | 10 µM | remaining activity | 105%
Cc1sc(C(=O)NC2COC2)cc1-n1cc(NC(=O)Nc2c(F)cccc2Cl)cn1 | enzyme activity, inhibitor | 10 µM | remaining activity | 91.6%
CNC(=O)Nc1ccc2c(c1)[C@@]1(CC2)OC(=O)N(CC(=O)N(Cc2ccc(F)cc2)[C@@H](C)C(F)(F)F)C1=O | cell-free assay, competition with immobilised ligand | 1 µM | remaining binding | 87%
Cn1cnc(Br)c1C1=CN(c2ncnc3[nH]cnc23)CCS1 | enzyme activity, inhibitor, radiometric | 50 nM | inhibition | 29.7%
Cc1ccc(C(=O)NCc2ccsc2)cc1C#Cc1cn(C(C)C)c2ncnc(N)c12 | enzyme activity, inhibitor | 1 µM | activity vs control | 118%
CCCOc1ccc(OC)c(F)c1C(=O)c1ccc(C(=O)N[C@@H]2CNC[C@H]2NC(=O)c2ccc3[nH]ncc3c2)cc1 | enzyme activity, inhibitor | 10 µM | remaining activity | 16%
CC(C)(O)[C@H]1CC[C@H](Nc2ccc3ncc(-c4cccc(C(F)(F)F)c4)n3n2)CC1 | enzyme activity, inhibitor | 1 µM | remaining activity | 97.2%
COc1cc2ncnc(Nc3ccc(Oc4ccccc4)cc3C)c2cc1OC | enzyme activity, inhibitor | 1 µM | inhibition | 7%
CN1CCN(c2cnc3c(C4CCN(C(=O)c5ccc(OC(F)(F)F)cc5N)CC4)ncnc3c2)CC1 | cell-free assay, competition with immobilised ligand | 1 µM | remaining binding | 86%
Cc1ccc(NC(=O)c2ccc(C)c(C(F)(F)F)c2)cc1C#Cc1nn(C2CCC(O)CC2)c2ncnc(N)c12 (stereo not shown) | cell-free assay | 10 µM | remaining signal | 72%
CCCOc1ccc([C@H]2[C@H](C(=O)O)[C@@H](c3ccc4c(c3)OCO4)CN2CC(=O)Nc2c(CC)cccc2CC)cc1 | cell-free assay, competition with immobilised ligand | 1 µM | remaining binding | 100%
CCN(CC)CCNC(=O)c1c(C)[nH]c(/C=C2\C(=O)Nc3ccc(F)cc32)c1C | enzyme activity, inhibitor | 10 µM | inhibition | 4%
CCCS(=O)(=O)Nc1ccc(F)c(C(=O)c2c[nH]c3ncc(-c4ccc(Cl)cc4)cc23)c1F | enzyme activity, inhibitor | 1 µM | inhibition | < 10%
Nc1ncnc2occ(-c3ccc(NC(=O)Nc4cc(C(F)(F)F)ccc4F)cc3)c12 | cell-free assay | 20 µM | remaining signal | 64%
CNCc1ccccc1-c1csc([C@H](C)Nc2nc(C)nc3cc(OC)c(OC)cc23)c1 | cell-free assay, competition with immobilised ligand | 1 µM | remaining binding | 100%
Cc1cc(NC(=O)c2cccc3cc(-c4cccc5[nH]nc(N)c45)ccc23)ccc1F | enzyme activity, inhibitor | 0.1 µM | activity vs control | 109%
CCS(=O)(=O)c1cc2cc(C[C@](O)(CC(C)(C)c3ccc(F)cc3C(N)=O)C(F)(F)F)[nH]c2cn1 | cell-free assay, competition with immobilised ligand | 1 µM | remaining binding | 94%
CC/C(=N\NC(=O)NCc1cccc(O)c1)c1ccc(O)c(C)c1O | enzyme activity, inhibitor | 0.1 µM | inhibition | 44.8%
